In ChEMBL document CHEMBL1121484, “Thrombin inhibitors. 2. Amide derivatives of N alpha-substituted L-arginine” (J Med Chem, 1980):

Molecular target: Prothrombin (Bos taurus, UniProt P00735)
Experiment: Bovine thrombin concentration at which clotting time was prolonged 2x over the control.
Format: functional
Conditions: read-out: I50
How it was run: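 Clotting assay at 25 °C. The read-out was the time from thrombin addition to clot formation.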

SMILES | IC50 [µM]
CN(C)c1cccc2c(S(=O)(=O)NC(CCCNC(=N)N)C(=O)NC3CC3)cccc12 (stereo unspecified) | 500
CCCCN(C)C(=O)C(CCCNC(=N)N)NS(=O)(=O)c1ccc2ccccc2c1 (stereo unspecified) | 50
CCC1CCN(C(=O)C(CCCNC(=N)N)NS(=O)(=O)c2ccc3c(c2)CCCO3)CC1 (stereo unspecified) | 15
CN(Cc1ccccc1)C(=O)C(CCCN=C(N)N)NS(=O)(=O)c1cccc2c(N(C)C)cccc12 (stereo unspecified) | 7
CCC1CCN(C(=O)C(CCCN=C(N)N)NS(=O)(=O)c2cccc3c(C(=O)O)cccc23)CC1 (stereo unspecified) | 1000
CCCCCCNC(=O)C(CCCN=C(N)N)NS(=O)(=O)c1cccc2c(N(C)C)cccc12 (stereo unspecified) | 20
CN(C)c1cccc2c(S(=O)(=O)NC(CCCN=C(N)N)C(=O)NCc3ccccc3)cccc12 (stereo unspecified) | 50
N=C(N)NCCCC(NS(=O)(=O)c1ccc2c(c1)CCCC2)C(=O)N1CCCC1 (stereo unspecified) | 7
CN(C)c1cccc2c(S(=O)(=O)NC(CCCNC(=N)N)C(=O)N3CCCc4ccccc43)cccc12 (stereo unspecified) | 17
CC1CN(C(=O)C(CCCN=C(N)N)NS(=O)(=O)c2cccc3c(N(C)C)cccc23)CC(C)O1 (stereo unspecified) | 20
CCCCCNC(=O)C(CCCN=C(N)N)NS(=O)(=O)c1cccc2c(N(C)C)cccc12 (stereo unspecified) | 130
CCN(CC)C(=O)C(CCCN=C(N)N)NS(=O)(=O)c1cccc2c(N(C)C)cccc12 (stereo unspecified) | 55
CN(C)c1cccc2c(S(=O)(=O)NC(CCCN=C(N)N)C(=O)N3CC4CCCC(C4)C3)cccc12 (stereo unspecified) | 10
N=C(N)NCCCC(NS(=O)(=O)c1ccc2ccccc2c1)C(=O)N1CCCCCC1 (stereo unspecified) | 20
C=CCNC(=O)C(CCCN=C(N)N)NS(=O)(=O)c1cccc2c(N(C)C)cccc12 (stereo unspecified) | 10
N=C(N)NCCCC(NS(=O)(=O)c1cccc2ccccc12)C(=O)N1CCOCC1 (stereo unspecified) | 20

SMILES | IC50 [µM]
N=C(N)NCCCC(NS(=O)(=O)c1cccc2ccccc12)C(=O)N1CCCCCC1 (stereo unspecified) | 10
N=C(N)NCCCC(NS(=O)(=O)c1cccc2c1CCCC2)C(=O)N1CCOCC1 (stereo unspecified) | 6.5
CC1CCCN(C(=O)C(CCCNC(=N)N)NS(=O)(=O)c2cccc3c(N(C)C)cccc23)C1 (stereo unspecified) | 6.5
CCCCCCCNC(=O)C(CCCNC(=N)N)NS(=O)(=O)c1cccc2c(N(C)C)cccc12 (stereo unspecified) | 100
CN(C)c1cccc2c(S(=O)(=O)NC(CCCN=C(N)N)C(=O)N3CCC(c4ccccc4)CC3)cccc12 (stereo unspecified) | 100
CCC1CCN(C(=O)C(CCCN=C(N)N)NS(=O)(=O)c2cccc3c(O)cccc23)CC1 (stereo unspecified) | 6
CCNC(=O)C(CCCN=C(N)N)NS(=O)(=O)c1cccc2c(N(C)C)cccc12 (stereo unspecified) | 100
CN(C)c1cccc2c(S(=O)(=O)NC(CCCNC(=N)N)C(=O)NC3CCCCC3)cccc12 (stereo unspecified) | 500
COCCCNC(=O)C(CCCNC(=N)N)NS(=O)(=O)c1cccc2c(N(C)C)cccc12 (stereo unspecified) | 60
CN(C)c1cccc2c(S(=O)(=O)NC(CCCNC(=N)N)C(=O)NCC3CCCCC3)cccc12 (stereo unspecified) | 40
CCC1CCN(C(=O)C(CCCN=C(N)N)NS(=O)(=O)c2ccc3c(c2)OCCO3)CC1 (stereo unspecified) | 25
CCCNC(=O)C(CCCN=C(N)N)NS(=O)(=O)c1cccc2c(N(C)C)cccc12 (stereo unspecified) | 15
CCCCNC(=O)C(CCCNC(=N)N)NS(=O)(=O)c1cccc2ccccc12 (stereo unspecified) | 50
CN(C)c1cccc2c(S(=O)(=O)NC(CCCN=C(N)N)C(=O)N3CCC(C)(C)CC3)cccc12 (stereo unspecified) | 8
CN(C)c1cccc2c(S(=O)(=O)NC(CCCNC(=N)N)C(=O)NCCc3ccccc3)cccc12 (stereo unspecified) | 150
COCCNC(=O)C(CCCN=C(N)N)NS(=O)(=O)c1cccc2c1CCCC2 (stereo unspecified) | 40

Stronger by IC50, values ahead:

IC50 [µM] | SMILES
0.1 | CCC1CCN(C(=O)C(CCCNC(=N)N)NS(=O)(=O)c2cccc3c(N(C)C)cccc23)CC1 (stereo unspecified)
0.1 | COc1ccc2ccc(S(=O)(=O)NC(CCCN=C(N)N)C(=O)N3CCC(C)CC3)cc2c1 (stereo unspecified)
0.3 | CCC1CCN(C(=O)C(CCCN=C(N)N)NS(=O)(=O)c2ccc3cc(N(C)C)ccc3c2)CC1 (stereo unspecified)
0.9 | CN(C)c1cccc2c(S(=O)(=O)NC(CCCNC(=N)N)C(=O)N3CCCCCC3)cccc12 (stereo unspecified)
1 | CCC1CCN(C(=O)C(CCCN=C(N)N)NS(=O)(=O)c2cc(OC)c3ccccc3c2)CC1 (stereo unspecified)
1 | CCC1CCN(C(=O)C(CCCN=C(N)N)NS(=O)(=O)c2cccc3ccc(C)cc23)CC1 (stereo unspecified)
0.3 | CC1CCN(C(=O)C(CCCN=C(N)N)NS(=O)(=O)c2cccc3c(N(C)C)cccc23)CC1 (stereo unspecified)
0.3 | CCC1CCN(C(=O)C(CCCNC(=N)N)NS(=O)(=O)c2ccc3c(c2)Cc2ccccc2O3)CC1 (stereo unspecified)
1 | CN(C)c1cccc2c(S(=O)(=O)NC(CCCNC(=N)N)C(=O)N3CCc4ccccc43)cccc12 (stereo unspecified)
0.3 | CCC1CCN(C(=O)C(CCCN=C(N)N)NS(=O)(=O)c2cccc3c(N(CC)CC)cccc23)CC1 (stereo unspecified)
2 | CN1CCN(C(=O)C(CCCN=C(N)N)NS(=O)(=O)c2cccc3c(N(C)C)cccc23)CC1 (stereo unspecified)
0.7 | CCc1ccc2cc(S(=O)(=O)NC(CCCNC(=N)N)C(=O)N3CCC(CC)CC3)ccc2c1 (stereo unspecified)
0.6 | CC1CCN(C(=O)C(CCCN=C(N)N)NS(=O)(=O)c2ccc3c(c2)CCCC3)CC1 (stereo unspecified)
0.3 | CCC1CCN(C(=O)C(CCCNC(=N)N)NS(=O)(=O)c2ccc3c(c2)oc2ccccc23)CC1 (stereo unspecified)
0.8 | CCC1CCN(C(=O)C(CCCN=C(N)N)NS(=O)(=O)c2ccc3cc(OC(C)C)ccc3c2)CC1 (stereo unspecified)
1 | CCc1cc2cc(S(=O)(=O)NC(CCCN=C(N)N)C(=O)N3CCC(CC)CC3)ccc2oc1=O (stereo unspecified)
5 | CCCCNC(=O)C(CCCN=C(N)N)NS(=O)(=O)c1ccc2c(c1)CCCC2 (stereo unspecified)

IC50 [µM] | SMILES
3.5 | CC(=O)N1CCN(C(=O)C(CCCN=C(N)N)NS(=O)(=O)c2cccc3c(N(C)C)cccc23)CC1 (stereo unspecified)
0.075 | COc1ccc2cc(S(=O)(=O)NC(CCCN=C(N)N)C(=O)N3CCC(C)CC3)cc(OC)c2c1 (stereo unspecified)
2 | CCC1CCN(C(=O)C(CCCN=C(N)N)NS(=O)(=O)c2cccc3c(Cl)cccc23)CC1 (stereo unspecified)
0.1 | CCC1CCN(C(=O)C(CCCNC(=N)N)NS(=O)(=O)c2cc(OC)c3cc(OC)ccc3c2)CC1 (stereo unspecified)
0.2 | CCC1CCN(C(=O)C(CCCNC(=N)N)NS(=O)(=O)c2cccc3c2oc2ccccc23)CC1 (stereo unspecified)
2 | CN(C)c1cccc2c(S(=O)(=O)NC(CCCNC(=N)N)C(=O)N3CCCCCCCC3)cccc12 (stereo unspecified)
0.6 | CCC1CCN(C(=O)C(CCCN=C(N)N)NS(=O)(=O)c2cccc3c(OC)cccc23)CC1 (stereo unspecified)
0.15 | CCC1CCN(C(=O)C(CCCNC(=N)N)NS(=O)(=O)c2ccc3c(c2)Oc2ccccc2O3)CC1 (stereo unspecified)
0.3 | COc1cccc2c(S(=O)(=O)NC(CCCN=C(N)N)C(=O)N3CCC(C)CC3)cccc12 (stereo unspecified)
0.4 | CCC1CCN(C(=O)C(CCCNC(=N)N)NS(=O)(=O)c2cccc3c(OC(C)C)cccc23)CC1 (stereo unspecified)
0.4 | CCC1CCN(C(=O)C(CCCN=C(N)N)NS(=O)(=O)c2ccc3ccc(C)cc3c2)CC1 (stereo unspecified)
0.5 | CCC1CCN(C(=O)C(CCCN=C(N)N)NS(=O)(=O)c2cccc3c2CCCC3)CC1 (stereo unspecified)
0.15 | COc1cc2ccc(S(=O)(=O)NC(CCCN=C(N)N)C(=O)N3CCC(C)CC3)cc2cc1OC (stereo unspecified)
2 | CN(C)c1cccc2c(S(=O)(=O)NC(CCCNC(=N)N)C(=O)N3CCSCC3)cccc12 (stereo unspecified)
0.1 | CCC1CCN(C(=O)C(CCCNC(=N)N)NS(=O)(=O)c2ccc3ccc(OC)cc3c2)CC1 (stereo unspecified)
1 | CCC1CCN(C(=O)C(CCCN=C(N)N)NS(=O)(=O)c2ccc3ccccc3c2)CC1 (stereo unspecified)
1 | CCC1CCN(C(=O)C(CCCNC(=N)N)NS(=O)(=O)c2cccc3ccccc23)CC1 (stereo unspecified)
